Measurements taken from ChEMBL document CHEMBL3244362, “Photoaffinity labeling of the angiotensin II receptor. 3. Receptor inactivation with photolabile hormone analogues” (J Med Chem, 1979).
Calls of active or inactive are those of the source. No cut-off for these calls is given here. Square brackets hold non-standard residues; d marks the D form. Peptide text beside a SMILES is read from it. Phe(4-NO2) = N[C@@H](Cc1ccc([N+](=O)[O-])cc1)C(=O)O; Phe(4-N3) = [N-]=[N+]=Nc1ccc(C[C@H](N)C(=O)O)cc1; Phe(4-N2+) = N#[N+]c1ccc(C[C@H](N)C(=O)O)cc1; Sar = CNCC(=O)O

Tests used:
[1] = organism: Oryctolagus cuniculus; test: Binding affinity to angiotensin 2 receptor in albino New Zealand rabbit aorta relative to [Sar1]AT in absence of UV light
[2] = organism: Oryctolagus cuniculus; test: Intrinsic activity at angiotensin 2 receptor in albino New Zealand rabbit aorta in absence of UV light; assay type: tissue-based
Procedure, shortened: (§1)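 Rabbit aortic strips were suspended in Krebs solution at 37 °C, gassed with 95% O2/5% CO2, at 2.0 g tension, and equilibrated 60–90 min with bath changes every 10–15 min. Isometric contraction was recorded by force transducer in the dark. PD2 is the −log agonist concentration giving half-maximal contraction. pA2 is the −log antagonist concentration reducing a double agonist dose to a single-dose response. αE is intrinsic activity.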

[3] = biological target: T1, Angiotensin II receptor (Rattus norvegicus) (UniProt P29089+P25095+P35351); test: Inactivation of angiotensin 2 receptor in Wistar rat stomach assessed as relaxation of angiotensin-induced contraction at 1 uM treated for 180 mins followed by UV light exposed for 10 mins relative to control in presence of serotonin
Procedure, shortened: (§2)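 Strips in Krebs at 37 °C (95% O2/5% CO2, 2.0 g tension) received AT 0.2 μM at 60 and 120 min. The control agonist was noradrenaline for aorta and serotonin for stomach. At 180 min, peptide plus (4'amino)Phe 0.6 mM was added; after 5 min at maximal contraction, strips were UV-irradiated (365 nm black light) for 10 min and washed. AT response at 280 min was expressed as % of nonirradiated references. At least seven experiments; mean ± SE.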

[4] = organism: Oryctolagus cuniculus; test: Inactivation of angiotensin 2 receptor in albino New Zealand rabbit aorta assessed as relaxation of angiotensin-induced contraction at 10 uM treated for 180 mins followed by UV light exposed for 10 mins relative to control in presence of [Leu8]-AT; assay type: tissue-based; design: scale not given: the % may be the effect or the level left
Procedure, shortened: (§3)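 Protection protocol: aortic strips in Krebs at 37 °C were given AT 0.2 μM at 60 and 120 min, then preincubated 15 min with [Leu8]AT 5 μM (final) before the photolabel plus (4'amino)Phe 0.6 mM. After 5 min at maximal contraction, strips were UV-irradiated 10 min and washed only after photolysis. Residual AT response at 280 min was expressed as % of nonirradiated, identically incubated references.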

[5] = Antagonist activity at angiotensin 2 receptor in albino New Zealand rabbit aorta in absence of UV light; assay type: tissue-based, Oryctolagus cuniculus; procedure, shortened: as §1
[6] = organism: Oryctolagus cuniculus; test: Inactivation of angiotensin 2 receptor in albino New Zealand rabbit aorta assessed as relaxation of angiotensin-induced contraction at 10 uM treated for 180 mins followed by UV light exposed for 10 mins relative to control in presence of noradrenaline; assay type: tissue-based; design: scale not given: the % may be the effect or the level left; procedure, shortened: as §2
[7] = organism: Oryctolagus cuniculus; test: Agonist activity at angiotensin 2 receptor in albino New Zealand rabbit aorta in absence of UV light; assay type: tissue-based; procedure, shortened: as §1
[8] = organism: Oryctolagus cuniculus; test: Inactivation of angiotensin 2 receptor in albino New Zealand rabbit aorta assessed as relaxation of angiotensin-induced contraction at 0.2 uM treated for 180 mins followed by UV light exposed for 10 mins relative to control in presence of noradrenaline; assay type: tissue-based; design: scale not given: the % may be the effect or the level left; procedure, shortened: as §2
[9] = organism: Oryctolagus cuniculus; test: Inactivation of angiotensin 2 receptor in albino New Zealand rabbit aorta assessed as relaxation of angiotensin-induced contraction at 0.2 uM treated for 180 mins followed by UV light exposed for 10 mins relative to control in presence of [Leu8]-AT; assay type: tissue-based; design: scale not given: the % may be the effect or the level left; procedure, shortened: as §3
[10] = organism: Oryctolagus cuniculus; test: Inactivation of angiotensin 2 receptor in albino New Zealand rabbit aorta assessed as relaxation of angiotensin-induced contraction at 5 uM treated for 180 mins followed by UV light exposed for 10 mins relative to control in presence of [Leu8]-AT; assay type: tissue-based; design: scale not given: the % may be the effect or the level left; procedure, shortened: as §3
[11] = organism: Oryctolagus cuniculus; test: Inactivation of angiotensin 2 receptor in albino New Zealand rabbit aorta assessed as relaxation of angiotensin-induced contraction at 5 uM treated for 180 mins followed by UV light exposed for 10 mins relative to control in presence of noradrenaline; assay type: tissue-based; design: scale not given: the % may be the effect or the level left; procedure, shortened: as §2
[12] = biological target: T1, Angiotensin II receptor (Rattus norvegicus); test: Inactivation of angiotensin 2 receptor in Wistar rat aorta assessed as relaxation of angiotensin-induced contraction at 0.1 uM treated for 180 mins followed by UV light exposed for 10 mins relative to control in presence of noradrenaline; procedure, shortened: as §2
[13] = organism: Oryctolagus cuniculus; test: Inactivation of angiotensin 2 receptor in albino New Zealand rabbit aorta assessed as relaxation of angiotensin-induced contraction at 0.4 uM treated for 180 mins followed by UV light exposed for 10 mins relative to control in presence of [Leu8]-AT; assay type: tissue-based; design: scale not given: the % may be the effect or the level left; procedure, shortened: as §3
[14] = organism: Oryctolagus cuniculus; test: Inactivation of angiotensin 2 receptor in albino New Zealand rabbit aorta assessed as relaxation of angiotensin-induced contraction at 0.4 uM treated for 180 mins followed by UV light exposed for 10 mins relative to control in presence of noradrenaline; assay type: tissue-based; design: scale not given: the % may be the effect or the level left; procedure, shortened: as §2

Compound | RBA [1] | Intrinsic activity [2] | Activity [6] | pD2 [7] | further results
CNCC(=O)N[C@@H](CCCNC(=N)N)C(=O)N[C@H](C(=O)N[C@@H](Cc1ccc([N+](=O)[O-])cc1)C(=O)N[C@H](C(=O)N[C@@H](Cc1cnc[nH]1)C(=O)N1CCC[C@H]1C(=O)N[C@@H](Cc1ccccc1)C(=O)O)C(C)C)C(C)C (H-[Sar]RV[Phe(4-NO2)]VHPF-OH) | 0% | 0 | 105% | < 5 | inhibition [3]: inactive; Activity [4]: 102%; pA2 [5]: < 5
CNCC(=O)N[C@@H](CCCNC(=N)N)C(=O)N[C@H](C(=O)N[C@@H](Cc1ccc([N+]#N)cc1)C(=O)N[C@H](C(=O)N[C@@H](Cc1cnc[nH]1)C(=O)N1CCC[C@H]1C(=O)N[C@@H](Cc1ccc([N+]#N)cc1)C(=O)O)C(C)C)C(C)C (H-[Sar]RV[Phe(4-N2+)]VHP[Phe(4-N2+)]-OH) | 1.3% | 1 | – | 7.36 | –
CNCC(=O)N[C@@H](CCCNC(=N)N)C(=O)N[C@H](C(=O)N[C@@H](Cc1ccc(N=[N+]=[N-])cc1)C(=O)N[C@H](C(=O)N[C@@H](Cc1cnc[nH]1)C(=O)N1CCC[C@H]1C(=O)N[C@@H](Cc1ccc(N=[N+]=[N-])cc1)C(=O)O)C(C)C)C(C)C (H-[Sar]RV[Phe(4-N3)]VHP[Phe(4-N3)]-OH) | 0.07% | 0.8 | 100% | 6.12 | Activity [4]: 92%
CNCC(=O)N[C@@H](CCCNC(=N)N)C(=O)N[C@H](C(=O)N[C@@H](Cc1ccc([N+](=O)[O-])cc1)C(=O)N[C@H](C(=O)N[C@@H](Cc1cnc[nH]1)C(=O)N1CCC[C@H]1C(=O)N[C@@H](Cc1ccc([N+](=O)[O-])cc1)C(=O)O)C(C)C)C(C)C (H-[Sar]RV[Phe(4-NO2)]VHP[Phe(4-NO2)]-OH) | 0.06% | 0.5 | 99% | 6.02 | –
CNCC(=O)N[C@@H](CCCNC(=N)N)C(=O)N[C@H](C(=O)N[C@@H](Cc1ccc(O)cc1)C(=O)N[C@H](C(=O)N[C@@H](Cc1cnc[nH]1)C(=O)N1CCC[C@H]1C(=O)N[C@@H](Cc1ccccc1)C(=O)O)C(C)C)C(C)C (H-[Sar]RVYVHPF-OH) | – | 1 | – | 9.23 | Activity [8]: 100%; Activity [9]: 100%
CNCC(=O)N[C@@H](CCCNC(=N)N)C(=O)N[C@H](C(=O)N[C@@H](Cc1ccc(N=[N+]=[N-])cc1)C(=O)N[C@H](C(=O)N[C@@H](Cc1cnc[nH]1)C(=O)N1CCC[C@H]1C(=O)N[C@@H](Cc1ccccc1)C(=O)O)C(C)C)C(C)C (H-[Sar]RV[Phe(4-N3)]VHPF-OH) | 0.26% | 0.75 | – | 6.65 | Activity [10]: 64%; Activity [11]: 98%
CNCC(=O)N[C@@H](CCCNC(=N)N)C(=O)N[C@H](C(=O)N[C@@H](Cc1ccc(O)cc1)C(=O)N[C@H](C(=O)N[C@@H](Cc1cnc[nH]1)C(=O)N1CCC[C@H]1C(=O)N[C@@H](Cc1ccc(N=[N+]=[N-])cc1)C(=O)O)C(C)C)C(C)C | 31% | 1 | – | 8.72 | inhibition [12]: Active; Activity [13]: 103%; Activity [14]: 100%
CNCC(=O)N[C@@H](CCCNC(=N)N)C(=O)N[C@H](C(=O)N[C@@H](Cc1ccc(O)cc1)C(=O)N[C@H](C(=O)N[C@@H](Cc1cnc[nH]1)C(=O)N1CCC[C@H]1C(=O)N[C@@H](Cc1ccc([N+](=O)[O-])cc1)C(=O)O)C(C)C)C(C)C | 69% | 0.46 | – | 9.07 | Activity [14]: 95%
CNCC(=O)N[C@@H](CCCNC(=N)N)C(=O)N[C@H](C(=O)N[C@@H](Cc1ccc(O)cc1)C(=O)N[C@H](C(=O)N[C@@H](Cc1cnc[nH]1)C(=O)N1CCC[C@H]1C(=O)N[C@@H](Cc1ccc([N+]#N)cc1)C(=O)O)C(C)C)C(C)C | 13% | 1 | – | 8.33 | Activity [10]: 72%; Activity [11]: 78%
CNCC(=O)N[C@@H](CCCNC(=N)N)C(=O)N[C@H](C(=O)N[C@@H](Cc1ccc([N+]#N)cc1)C(=O)N[C@H](C(=O)N[C@@H](Cc1cnc[nH]1)C(=O)N1CCC[C@H]1C(=O)N[C@@H](Cc1ccccc1)C(=O)O)C(C)C)C(C)C (H-[Sar]RV[Phe(4-N2+)]VHPF-OH) | 0.66% | 1 | – | 7.05 | –
